SR-BI DiI-HDL act: activators of SR-BI mediated HDL lipid uptake; CHO ldlA[mSR-BI] cells, DiI-HDL uptake fluorescence, 3 h; 100 = double the neutral-control signal; activation, % at 12.5 µM; hit rate 0.096% among 320,000;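 active = mean replicate activation of at least 60% and every replicate at or above 60%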;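 also: 0% = median plate neutral-control signal and 100% = twice that signal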
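Test system: SR-BI-overexpressing, LDLR-lacking CHO cells; Also added: labelled HDL, 10 µg/mL; Measured by: bottom-read cell fluorescence after medium removal, ex 550/em 595 nm; Timing: 3 h uptake period with compound, 37 °C; Buffer or medium: F12, 0.5% BSA, 25 mM HEPES; Doses: single compound concentration, delivered by pin transfer.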
CAL PDZ FP-1: blocks peptide binding to the human CAL PDZ domain. inhibition, % at 24.9 µM. hit rate 0.92% among 300,000. AID 602252. Q9HD26. purified CAL PDZ, TMR-peptide fluorescence polarization, 1 h;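 active = mean inhibition of at least 30% with at least half of replicates also reaching 30%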;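 also: 0% = DMSO neutral control and 100% = excess unlabeled competitor peptide PRC23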
CAL PDZ FP-2: inhibitors of human CAL PDZ peptide binding; inhibition, % at 20 µM; purified CAL PDZ, TMR-peptide fluorescence polarization, 1 h; hit rate 0.02% among 330,000;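 active = highest replicate inhibition of at least 40%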;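 also: plate controls were DMSO neutral control wells for no effect and unlabeled competitor peptide control wells for full effect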
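Test system: tagged CAL PDZ domain / Buffer or medium: sodium phosphate/NaCl buffer pH 7.4 with TCEP, IgG, Thesit / Reagent: TMR-labelled reporter peptide T*-PRC34 bound in PDZ groove / Compound dosing: single point, 20 µM / Schedule: 1 h incubation at room temperature before polarization reading / Technique: fluorescence polarization (mP) / Benchmarks: unlabelled peptide, DMSO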
dFosB act: mouse delta FosB homodimer activation; activation, % at 25 µM; P13346; hit rate 0.99% among 340,000; purified delta FosB, TAMRA-CDK5 oligo fluorescence polarization; percent of positive-control signal above neutral wells;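 active = mean activation above about 17%, with every replicate also reaching it, limit read from the data, passing the limit was not always enough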
SR-BI HDL uptake: inhibitors of mouse SR-BI mediated HDL lipid uptake | Q61009 | inhibition, % at 12.5 µM | hit rate 0.96% among 320,000 | ldlA[mSR-BI] CHO cells, DiI-HDL uptake fluorescence, 3 h | AID 488896;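 active = mean replicate inhibition of at least 70% and a set share of replicates each scoring 70 or more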;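 also: 0% = median of neutral control wells and 100% = median of positive control wells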
Target sequence (Q61009 whole entry, looked up): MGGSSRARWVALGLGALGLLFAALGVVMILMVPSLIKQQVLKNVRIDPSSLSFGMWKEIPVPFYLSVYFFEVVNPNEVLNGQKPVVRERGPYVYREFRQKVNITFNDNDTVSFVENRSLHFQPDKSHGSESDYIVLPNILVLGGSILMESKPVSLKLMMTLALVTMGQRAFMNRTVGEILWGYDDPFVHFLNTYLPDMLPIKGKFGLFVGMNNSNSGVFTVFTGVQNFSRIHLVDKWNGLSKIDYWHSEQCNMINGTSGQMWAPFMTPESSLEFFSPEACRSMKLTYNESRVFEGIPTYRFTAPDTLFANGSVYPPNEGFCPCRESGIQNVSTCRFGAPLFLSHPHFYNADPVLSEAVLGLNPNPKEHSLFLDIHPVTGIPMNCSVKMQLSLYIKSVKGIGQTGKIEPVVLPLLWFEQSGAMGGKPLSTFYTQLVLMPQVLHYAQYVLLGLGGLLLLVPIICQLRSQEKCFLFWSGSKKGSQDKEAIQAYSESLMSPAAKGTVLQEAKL
* marks the source's active call; other numbers are inactive results; ? = inconclusive; · = no result shown. Compounds with a hit are over-represented: about 2.8% of the library has one in this group of screens.

SMILES | SR-BI DiI-HDL act | CAL PDZ FP-1 | CAL PDZ FP-2 | dFosB act | SR-BI HDL uptake
COC(=O)c1cc(OC)c(OC)cc1NC(=O)c1ccc(OC)c(OC)c1 | -33 | -3 | -3 | 19* | 33
CCOc1ccccc1NC(=O)c1sc2ncn(CC(=O)N3CCOCC3)c(=O)c2c1C | -71 | 4 | -2 | -12 | 71*
CCOc1ccc(NC(=O)CNC(=O)c2ccco2)cc1 | 2 | -1 | -1 | 2 | -2
CCOC(=O)c1cc2nc(OCC)nc(OCC)c2[nH]1 | -20 | 41* | 0 | -19 | 20
CC(C)(C)c1ccc(OCCC(=O)Nc2cccc(S(=O)(=O)NC3=NCCCCC3)c2)cc1 | 3 | -2 | -2 | -19 | -3
Cc1ccc(C)c(NC(=O)CN(C)C(=O)c2cc(-c3cccs3)nn2-c2ccccc2)c1 | 7 | · | -2 | -15 | -7
O=C(NC(N1CCOCC1)C(Cl)(Cl)Cl)c1ccc(F)cc1 (stereo not drawn) | 10 | 76* | 1 | 8 | -10
COc1ccc(S(=O)(=O)N2CCOCC2)cc1NC(=O)CCCOc1ccc(Cl)cc1C | -63 | -2 | -6 | -4 | 63
COc1ccc(CCC(=O)OCC(=O)N(C)c2c(N)n(Cc3ccccc3)c(=O)[nH]c2=O)cc1 | 21 | -2 | -3 | -4 | -21
CCOC(=O)n1cc(C(=O)c2ccccc2O)cn1 | 11 | -4 | -1 | -1 | -11
COc1cccc(NC(=O)COc2ccc3c(c2)CCC3)c1 | 2 | · | -1 | -10 | -2
Cc1nc(=S)c2c([nH]1)-c1ccccc1CC21CCCCC1 | -17 | · | -2 | 0 | 17
CN(C)CCCNC(=O)/C=C/c1ccc2c(c1)OCO2 | 70* | 23 | -1 | 3 | -70
CC(CC(=O)O)CC(=O)Nc1nncs1 (stereo not drawn) | 17 | 53* | 1 | -1 | -17
O=C(Nc1cccnc1)c1cc(-c2cccnc2)nc2ccc(Br)cc12 | -37 | -6 | -1 | -22 | 37
Cn1nnnc1SCCNC(=O)C1CCC(=O)N(Cc2ccccc2F)C1 (stereo not drawn) | 72* | -3 | -2 | 0 | -72
CCCCCC(=O)NC(=S)Nc1ccc(Br)cc1C | 70* | -4 | 0 | 1 | -70
NC(=O)NC(=O)COC(=O)CCCSc1nc2ccccc2s1 | -3 | -2 | -2 | 0 | 3
CC(=O)N1CCC(=NNC(=O)c2cc3ccccc3cc2O)CC1 | -21 | 55* | -1 | -9 | 21
CN(c1ccc(C(=O)N2CCCCC2)cc1)S(=O)(=O)c1ccccc1 | -5 | 4 | 0 | -1 | 5
CN(C)c1ccc2nc3c(=O)[nH]c(=O)nc-3n(CC(O)C(O)C(O)CO)c2c1 (stereo not drawn) | 11 | · | -8 | 117* | -11
O=C(CCN1CCCCO1)N1CCCC(Nc2ccc(F)c(F)c2)C1 (stereo not drawn) | -43 | 3 | 0 | -4 | 43
Cc1ccccc1-n1c(SCC(=O)N/N=C/C=C/c2ccccc2[N+](=O)[O-])nc2ccccc2c1=O | -79 | -5 | 0 | 0 | 79*
O=C(Nc1cc(Cl)ccn1)C1CCN(S(=O)(=O)c2cccs2)CC1 | -26 | 33* | 0 | 1 | 26
COc1ccc(NC(=O)C(CC(C)C)NC(=O)C2CCC(C)CC2)c(OC)c1 (stereo not drawn) | -72 | -4 | -1 | -4 | 72*
SMILES | SR-BI DiI-HDL act | CAL PDZ FP-1 | CAL PDZ FP-2 | dFosB act | SR-BI HDL uptake
CCCOc1ccc(/C=N/Nc2ccccc2[N+](=O)[O-])c(OCCC)c1 | -104 | 0 | -1 | 1 | 104*
CCCCCCCCCCCCCCCC[n+]1ccc(C(N)=O)cc1 | -5 | 0 | 0 | 45* | 5
CC1=NN(c2ccccc2)C(=O)/C1=C/c1cc(C)n(C2CC2)c1C | -72 | -1 | 0 | -2 | 72*
O=C(COC(=O)C1=Cc2ccccc2OC1)NCc1ccc(F)cc1 | 5 | · | -2 | 5 | -5
Cc1ccccc1SCC(=O)NCC(c1ccc(F)cc1)N1CCOCC1 (stereo not drawn) | 28 | 53* | -1 | -1 | -28
CCc1c(C)nc2cc(-c3ccccc3)[nH]n2c1=O | 9 | -3 | · | -3 | -9
Nc1nc(CN2CCCCCC2)nc(Nc2ccccc2)n1 | 26 | -5 | 0 | -4 | -26
Cc1ccc(C(=O)OCC(=O)Nc2ccccc2Cl)c(O)c1 | · | 0 | -2 | -3 | ·
Cc1noc(C)c1S(=O)(=O)N(CC(=O)NCc1ccc(F)cc1)c1ccc(C(C)C)cc1 | 35 | 44* | -3 | -25 | -35
CC(C)(C)OC(=O)n1cc(C(=O)c2ccccc2O)cn1 | 6 | 70* | -1 | -1 | -6
O=C(CCc1ccccc1)N=C1SC2CS(=O)(=O)CC2N1c1cccc(F)c1 (stereo not drawn) | 36 | 5 | -1 | -13 | -36
C=CCN(C(=O)c1oc2c(Cl)cc(C)cc2c1C)C1CCS(=O)(=O)C1 (stereo not drawn) | -31 | · | -2 | -16 | 31
COc1ccc(CCNC(=O)c2ccc(N3CCCCS3(=O)=O)cc2)cc1OC | -79 | -5 | -2 | -9 | 79*
Cn1ncc(Br)c1N1C(=O)CCC1=O | 10 | -3 | -1 | 1 | -10
CCCCCCCC(=O)NC1=NC(=O)C(C)(C)S1 | 1 | · | -2 | -1 | -1
CC1=CC(C)C(CN(CCC[N+](C)(C)C)C(=O)Nc2ccccc2)C(C)C1 (stereo not drawn) | -7 | 42* | 0 | 5 | 7
Brc1ccc(-c2noc(C3CCCCC3)n2)cc1 | 25 | 107* | -1 | 5 | -25
CC(Nc1nc(-c2ccncc2)nc2ccccc12)c1ccccc1 (stereo not drawn) | -22 | 2 | -6 | -12 | 22
Oc1ccccc1C=NNc1nc2ccccc2s1 | -101 | · | 0 | -5 | 101*
COc1ccc(NC(=S)NCCN2CCOCC2)cc1 | -1 | 1 | 0 | 2 | 1
Cc1ccsc1/C=N/NC(=O)c1ccc(-n2cccc2)cc1 | -77 | -2 | -4 | 3 | 77*
O=C(N/N=C\c1c(O)ccc2ccccc12)c1ccc(O)cc1 | -94 | 10 | -1 | ? | 94*
